From ChEMBL document CHEMBL4613270, “Structure-Activity Relationship Study Enables the Discovery of a Novel Berberine Analogue as the RXRα Activator to Inhibit Colon Cancer” (J Med Chem, 2020)
Calls of active or inactive are those of the source. The rule behind the calls is not given here.

Columns and labels:
[1] = biological target: T1, Retinoic acid receptor RXR-alpha (Homo sapiens) (UniProt P19793); test: In-vivo activation of RXRalpha in BALB/c mouse xenografted with human KM12C cells assessed as reduction in c-Myc protein expression at 100 mg/kg, ig dosed daily for 15 days by Western blot analysis; type: functional, organism-based
T1 sequence (whole entry): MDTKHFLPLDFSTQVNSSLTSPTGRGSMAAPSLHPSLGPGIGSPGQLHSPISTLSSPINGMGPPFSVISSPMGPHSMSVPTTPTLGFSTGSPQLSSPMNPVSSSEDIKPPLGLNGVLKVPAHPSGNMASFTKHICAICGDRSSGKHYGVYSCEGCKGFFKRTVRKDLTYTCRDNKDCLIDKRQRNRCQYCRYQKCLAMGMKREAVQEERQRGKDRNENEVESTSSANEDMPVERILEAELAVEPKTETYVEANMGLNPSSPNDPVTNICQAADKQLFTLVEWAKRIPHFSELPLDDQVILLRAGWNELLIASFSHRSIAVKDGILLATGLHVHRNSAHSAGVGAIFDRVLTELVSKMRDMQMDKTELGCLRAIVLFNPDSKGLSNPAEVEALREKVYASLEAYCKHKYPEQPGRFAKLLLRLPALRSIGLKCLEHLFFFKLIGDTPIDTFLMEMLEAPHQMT
Outline: (§1)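 KM12C cells (1×10^6 per mouse in 100 μL HBSS) injected subcutaneously into both flanks of nude mice; after seven days, randomized to three groups, dosed intragastrically once daily for 15 days with vehicle (CMC-Na) or 100 mg/kg compound; mice euthanized and tumors removed for analysis.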

[2] = biological target: T1, Retinoic acid receptor RXR-alpha (Homo sapiens); test: Activation of RXRalpha in human SW620 cells assessed as inhibition of Wnt/beta-catenin-dependent transcriptional activity at 40 to 80 uM incubated for 15 hrs by TOP/FOP luciferase assay; type: cell-based; conditions: SW-620
Outline: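 TOP/FOP reporter: cells co-transfected by lipofection with pRL-TK plus TOPflash or FOPflash; compound added 20 h after transfection for 15 h; passive lysis at 4 °C, 1 h; firefly and Renilla luciferase measured by dual-luciferase assay.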

[3] = biological target: T1, Retinoic acid receptor RXR-alpha (Homo sapiens); test: In-vivo activation of RXRalpha in BALB/c mouse xenografted with human KM12C cells assessed as reduction in c-Myc protein expression at 100 mg/kg, ig dosed daily for 15 days by immunohistochemistry analysis; type: functional, organism-based; outline: as §1
KM12C [4] = test: Activation of RXRalpha R371S mutant LBD (unknown origin) expressed in human KM12C cells at 50 uM incubated for 15 hrs by luciferase reporter gene assay; type: cell-based
Outline: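 KM12C cells co-transfected with pG5luc and pBIND-RXRα-LBD (wild type or mutants) using Lipofectamine 2000. Twenty hours after transfection, compound added at 50 μM for 15 h. Cells lysed in passive lysis buffer (4 °C, 1 h), then firefly and Renilla luciferase read by dual-luciferase assay. Basal level normalized to 1.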

[5] = Toxicity in BALB/c mouse xenografted with human KM12C cells assessed as effect on biochemical parameter by measuring TBIL level at 100 mg/kg, ig dosed daily for 15 days by automatic chemistry analyzer based analysis (reference value: 0.28 +/- 0.024 umol/L); type: organism-based; conditions: in vivo, po, 360 h
[6] = biological target: T1, Retinoic acid receptor RXR-alpha (Homo sapiens); test: Activation of RXRalpha in human SW620 cells assessed as reduction in Cdc2 mRNA expression at 40 to 80 uM incubated for 15 hrs by real-time PCR analysis; type: cell-based; conditions: SW-620
[7] = biological target: T1, Retinoic acid receptor RXR-alpha (Homo sapiens); test: Activation of RXRalpha in human KM12C cells assessed as […] crease in p21 (WAF1/CIP1) mRNA expression at 25 to 50 uM incubated for 15 hrs by real-time PCR analysis; type: cell-based
[8] = Tmax in Sprague-Dawley rat at 100 mg/kg, ig measured after 0.083 to 36 hrs by LC-MS/MS analysis; type: ADME, organism-based; conditions: in vivo, po
Outline: (§2)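 SD rats (200 ± 20 g) randomized to three groups; single intragastric dose of 100 mg/kg or vehicle (0.5% CMC-Na). Tail-vein blood (0.5 mL) drawn at 0.083, 0.25, 0.5, 1, 2, 4, 8, 12, 24 and 36 h. Plasma separated by centrifugation at 2000 rpm for 10 min, frozen at -80 °C, then quantified by LC-MS/MS.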

[9] = biological target: T1, Retinoic acid receptor RXR-alpha (Homo sapiens); test: In-vivo activation of RXRalpha in BALB/c mouse xenografted with human KM12C cells assessed as increase in p21 (WAF1/CIP1) mRNA expression at 100 mg/kg, ig dosed daily for 15 days by real-time PCR analysis; type: functional, organism-based
[10] = biological target: T1, Retinoic acid receptor RXR-alpha (Homo sapiens); test: In-vivo activation of RXRalpha in BALB/c mouse xenografted with human KM12C cells assessed as induction of beta-catenin protein degradation at 100 mg/kg, ig dosed daily for 15 days by immunohistochemistry analysis; type: functional, organism-based; outline: as §1
[11] = biological target: T1, Retinoic acid receptor RXR-alpha (Homo sapiens); test: Activation of RXRalpha in human SW620 cells assessed as reduction in c-Myc mRNA expression at 40 to 80 uM incubated for 15 hrs by real-time PCR analysis; type: cell-based; conditions: SW-620
[12] = biological target: T1, Retinoic acid receptor RXR-alpha (Homo sapiens); test: Activation of RXRalpha in human HCT116 cells assessed as reduction in Cdc2 protein expression at 30 to 60 uM incubated for 15 hrs by Western blot analysis; type: cell-based; conditions: HCT-116
[13] = AUC (0 to t) in Sprague-Dawley rat at 100 mg/kg, ig measured after 0.083 to 36 hrs by LC-MS/MS analysis; type: ADME, organism-based; set-up: time upper 36 hr, time lower 0.083 hr, dose 100 mg/kg, route intragastric; conditions: in vivo, po; outline: as §2
[14] = biological target: T1, Retinoic acid receptor RXR-alpha (Homo sapiens); test: Activation of RXRalpha in human HCT116 cells assessed as reduction in c-Myc protein expression at 30 to 60 uM incubated for 15 hrs by Western blot analysis; type: cell-based; conditions: HCT-116
[15] = biological target: T1, Retinoic acid receptor RXR-alpha (Homo sapiens); test: Activation of RXRalpha (unknown origin) expressed in human SW620 cells co-expressing beta-catenin and c-Cbl assessed as induction of beta-caten interaction with c-Cbl at 40 to 80 uM incubated for 15 hrs by mammalian two-hybrid assay; type: cell-based; conditions: SW-620
Outline: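 Mammalian two-hybrid: cells co-transfected by lipofection with pBIND-β-catenin/S33Y plus pACT-RXRα (RXRα–β-catenin) or pACT-c-Cbl (β-catenin–c-Cbl); 20 h after transfection, compound added for 15 h; cells lysed in passive lysis buffer, 4 °C, 1 h; firefly and Renilla luciferase read by dual-luciferase kit.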

[16] = biological target: T1, Retinoic acid receptor RXR-alpha (Homo sapiens); test: Activation of RXRalpha in human SW620 cells assessed as reduction in Cdc2 protein expression at 40 to 80 uM incubated for 15 hrs by Western blot analysis; type: cell-based; conditions: SW-620
KM12C [17] = test: Antitumor activity against human KM12C cells xenografted in BALB/c mouse assessed as inhibition of tumor growth at 100 mg/kg, ig dosed daily for 15 days relative to control; type: functional; conditions: po, 360 h, read-out: TGI
Outline: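 Nude mice received subcutaneous injections of KM12C cells (1×10⁶ in 100 μL HBSS) into both flanks. After seven days, tumour-bearing mice (80–200 mm³) were randomized into three groups. Daily intragastric dosing at 100 mg/kg, or CMC-Na vehicle, for 15 days. Tumours then excised and weighed; inhibition rate calculated versus vehicle.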

[18] = Toxicity in BALB/c mouse xenografted with human KM12C cells assessed as effect on biochemical parameter by measuring AST level at 100 mg/kg, ig dosed daily for 15 days by automatic chemistry analyzer based analysis (reference value: 157.15 +/- 8.41 U/L); type: organism-based; conditions: in vivo, po, 360 h

SMILES	Activity [1]	Activity [2]	Activity [3]	Activity (KM12C [4])	Activity [5] [µmol/L]	Activity [6]	Activity [7]	Tmax [8] [h]	Activity [9]	Activity [10]	Activity [11]	Activity [12]	AUC(0-t) [13] [ng·h/mL]	Activity [14]	Activity [15]	Activity [16]	inhibition in vivo at 100 mg/kg (KM12C [17]) [%]	Activity [18] [U/L]
COc1ccc2cc3[n+](cc2c1OC)CCc1cc2c(cc1-3)OCO2.[Cl-] [BERBERINE CHLORIDE]	Active	Active	Active	inactive	0.26	Active	Active	2	Active	Active	Active	Active	99	Active	Active	Active	33.6	177.86
COc1ccc2c(c1)CC[n+]1cc3c(OC)cccc3cc1-2.[Cl-]	Active	Active	Active	inactive	0.21	Active	Active	2	Active	Active	Active	Active	2100	Active	Active	Active	69.1	158.36
